This is an account of results in ChEMBL document CHEMBL2331102 (Bioorg Med Chem, 2013).

In brackets after ≈: the same amount, converted by molar mass. Activity calls are given as the source filed them. The rule behind the calls is not given here.

For data set [1], the system named is Trypanosoma cruzi. In words: Antitrypanosomal activity against Trypanosoma cruzi Tulahuen TcVI infected in Swiss mouse model of Chagas disease assessed as decrease in blood parasitemia level at 100 mg/kg once daily for 5 consecutive days through oral gavage starting on day 8 post infection measured 14 days post infection. Also noted: scale not given: the % may be the effect or the level left. It is filed as functional. The essentials:
(§1)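 Female Swiss mice (n = 5 per group) were infected with 25,000 blood-form T. cruzi Tulahuen TcVI trypomastigotes. From day 8 post-infection, they received once-daily oral gavage for 5 consecutive days. Blood trypomastigotes/mL were counted on days 8, 9, 12 and 14 pi, and efficacy was taken as decreased parasitemia versus vehicle-treated mice on day 14.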

Data set [2] has as its system Trypanosoma cruzi. Put plainly: Antitrypanosomal activity against Trypanosoma cruzi Tulahuen TcVI infected in Swiss mouse model of Chagas disease assessed as decrease in blood parasitemia level at 50 mg/kg once daily for 5 consecutive days through oral gavage starting on day 8 post infection measured 14 days post infection. It is filed as functional. Also noted: scale not given: the % may be the effect or the level left. The essentials:
as §1

In data set [3] the test system is Trypanosoma cruzi. Put plainly: Antitrypanosomal activity against Trypanosoma cruzi Tulahuen TcVI infected in Swiss mouse model of Chagas disease assessed as decrease in blood parasitemia level at 20 mg/kg once daily for 5 consecutive days through oral gavage starting on day 8 post infection measured 14 days post infection. It is filed as functional. Also noted: scale not given: the % may be the effect or the level left. The essentials: as §1

Another data set addresses CYP3A4/5 (Homo sapiens, UniProt P08684+P20815). In words: Inhibition of CYP3A4/5 in human liver microsomes assessed as reduction in testosterone-beta-hydroxylation. The following applies: probe testosterone. It is filed as ADME, Microsome. The essentials:
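CYP3A4 inhibition measured as inhibition of testosterone β-hydroxylation, reported as IC50 (µM).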

A short description of data set [4]: Kinetic solubility of the compound at pH 6.5 phosphate buffer by nephelometric analysis. It is filed as physicochemical. Conditions: read-out: Kinetic_solubility. The essentials:
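Kinetic solubility in phosphate buffer at pH 6.5, determined by nephelometry and reported in µg/mL.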

Data set [5] in a line: Selectivity index, ratio of IC50 for rat L6 cells to IC50 for Trypanosoma cruzi Tulahuen TcVI extracellular trypomastigotes forms. It is filed as toxicity, cell-based. Conditions: read-out: Ratio IC50. The gist of the method:
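Ratio of the L6 myoblast cytotoxicity IC50 to the IC50 against β-galactosidase-expressing T. cruzi Tulahuen TcVI.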

A further data set has as its system L6. Put plainly: Cytotoxicity against rat L6 cells after 72 hrs by Alamar Blue assay. It is filed as cell-based. The following applies: L6, 72 h. The gist of the method: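 Counter-screen for cytotoxicity in uninfected L6 rat skeletal muscle myoblasts, with IC50 recorded in µM.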
In data set [6] the test system is Trypanosoma cruzi. In words: Antitrypanosomal activity against Trypanosoma cruzi Tulahuen TcVI extracellular trypomastigotes forms transfected with beta-galactosidase gene infected in rat L6 cells assessed as inhibition of parasite growth after 4 days. It is filed as functional, organism-based. Conditions: L6, 96 h. The essentials: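 L6 rat skeletal myoblasts were infected with extracellular trypomastigotes of β-galactosidase-transfected T. cruzi Tulahuen TcVI. After 48 h to establish infection, compound was added and incubation continued 4 days, exposing trypomastigote and intracellular amastigote forms.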

The subject of data set [7] is Trypanosoma cruzi. Put plainly: Antitrypanosomal activity against Trypanosoma cruzi Tulahuen TcVI infected in Swiss mouse model of Chagas disease assessed as increase in host survival at 100 mg/kg once daily for 5 consecutive days through oral gavage starting on day 8 post infection measured 14 days post infection. It is filed as functional, organism-based. Also noted: dose 100 mg/kg. The gist of the method: (§2)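 Female Swiss mice (n = 5 per group) were infected with 25,000 blood-form T. cruzi Tulahuen TcVI trypomastigotes and dosed orally by gavage once daily for 5 days from day 8 pi.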

The test system of data set [8] is Trypanosoma cruzi. In words: Antitrypanosomal activity against Trypanosoma cruzi Tulahuen TcVI infected in Swiss mouse model of Chagas disease assessed as increase in host survival at 50 mg/kg once daily for 5 consecutive days through oral gavage starting on day 8 post infection measured 14 days post infection. It is filed as functional, organism-based. Set-up: dose 50 mg/kg. The gist of the method:
as §2

The test system of data set [9] is Mus musculus. Put plainly: AUC (0 to 7.5 hrs) in Swiss mouse at 50 mg/kg, po. The following applies: in vivo. Set-up: time < 7.5 hr, dose 50 mg/kg, route oral. It is filed as ADME, organism-based, Plasma. The gist of the method:
(§3)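 Non-infected male Swiss outbred mice received single oral gavage doses of 20, 50 and 100 mg/kg. […] Full-scan LC-MS was run on selected plasma samples to identify metabolites.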

Data set [10] concerns Mus musculus. Put plainly: AUC (0 to 7.5 hrs) in Swiss mouse at 100 mg/kg, po. It is filed as ADME, organism-based, Plasma. Set-up: time < 7.5 hr, dose 100 mg/kg, route oral. Conditions: in vivo. The essentials:
as §3

Data set [11] relates to Mus musculus. Put plainly: AUC (0 to 7.5 hrs) in Swiss mouse at 20 mg/kg, po. It is filed as ADME, organism-based, Plasma. Set-up: time < 7.5 hr, dose 20 mg/kg, route oral. The following applies: in vivo. The essentials: as §3
A short description of data set [12]: Apparent half life in Swiss mouse at 20 to 100 mg/kg, po. It is filed as ADME, organism-based. Conditions: in vivo, read-out: t1/2(app) (converted). Set-up: dose 20-100 mg/kg, route oral. The essentials:
as §3

For data set [13], the system named is Mus musculus. In words: Toxicity in Swiss mouse at 20 to 100 mg/kg, po. It is filed as organism-based. Also noted: dose 20-100 mg/kg, route oral. The following applies: in vivo. The gist of the method: as §3
Data set [14] in a line: Tmax in Swiss mouse at 20 to 100 mg/kg, po. Conditions: in vivo. It is filed as ADME, organism-based. Set-up: dose 20-100 mg/kg, route oral. The essentials:
as §3

Data set [15] concerns Trypanosoma cruzi. In words: Antitrypanosomal activity against Trypanosoma cruzi Tulahuen TcVI infected in Swiss mouse model of Chagas disease assessed as increase in host survival at 20 mg/kg once daily for 5 consecutive days through oral gavage starting on day 8 post infection measured 14 days post infection. It is filed as functional, organism-based. Also noted: dose 20 mg/kg. The essentials: as §2

For `CS(=O)(=O)N1CCN(C(c2cccnc2)c2ccc(Cl)cc2F)CC1` (stereo not given) [listing 1 of 2 here], the Activity in the data set with Trypanosoma cruzi [1] was determined as 96%; in the data set with Trypanosoma cruzi [2], 95%; in the data set on Trypanosoma cruzi [3], 73%. Further, the IC50 at CYP3A4/5 was 1300 nM; with L6, greater than 100000 nM; with Trypanosoma cruzi [6], 35 nM. For the same compound, in data set [4], the solubility kinetic was 12.5 µg/mL (≈ 32.6 µM). Moreover, the selectivity ratio in data set [5] is greater than 100.

`CC[C@@H]([C@H](C)O)n1ncn(-c2ccc(N3CCN(c4ccc(OC[C@@H]5CO[C@@](Cn6cncn6)(c6ccc(F)cc6F)C5)cc4)CC3)cc2)c1=O` [POSACONAZOLE]: the result with Trypanosoma cruzi [7], in the data set on Trypanosoma cruzi [8], in the data set with Trypanosoma cruzi [1] and in the data set on Trypanosoma cruzi [2] was Active. For the same compound, the results for the 50% inhibitory concentration (IC50) in the data set on L6 and in the data set on Trypanosoma cruzi [6] were greater than 100000 nM and 0.7 nM, respectively.

On to `CC(=O)N1CCN(C(c2ccc(Cl)cc2)c2cccnc2)CC1.O=C(O)CC(O)(CC(=O)O)C(=O)O` (stereo not given), for which the area under the curve (AUC) in the data set with Mus musculus [9] was found to be 6.2 µM·h; with Mus musculus [10] it was 9.4 µM·h; in the data set with Mus musculus [11] it was 2.3 µM·h. The half-life in data set [12] was 102 min. Moreover, in the data set on Mus musculus [13], the Activity result is recorded as “Non-toxic”. In addition, in data set [14], the Tmax was 15 min.

For `CS(=O)(=O)N1CCN(C(c2cccnc2)c2ccc(Cl)cc2F)CC1.O=C(O)CC(O)(CC(=O)O)C(=O)O` (stereo not given), the AUC with Mus musculus [9] was 60.2 µM·h; in the data set with Mus musculus [10], 43.7 µM·h; in the data set on Mus musculus [11], 7.2 µM·h. In addition, the half-life in [12] was 126 min. Moreover, the Activity result with Mus musculus [13] is listed as “Non-toxic”. Moreover, the Tmax in [14] was 15 min.

`O=C(C1CC1)N1CCN(C(c2cccnc2)c2ccc(Cl)cc2F)CC1` (stereo not given): the results for the IC50 at CYP3A4/5, with L6 and with Trypanosoma cruzi [6] were 1800 nM, greater than 100000 nM and 26 nM, respectively. Also, the solubility kinetic in [4] came out at 50 µg/mL (≈ 134 µM). For the same compound, the selectivity ratio in data set [5] is greater than 100.

Regarding `Cc1csc(C(=O)N2CCN(C(c3cccnc3)c3ccc(Cl)cc3F)CC2)n1` (stereo not given), the IC50 at CYP3A4/5 is 2800 nM; in the data set with L6, 93000 nM; in the data set with Trypanosoma cruzi [6] it was 36 nM. For the same compound, the solubility kinetic in data set [4] stood at 50 µg/mL (≈ 116 µM). Besides, in [5], the selectivity ratio was greater than 100.

With `CC(C)(C)NC(=O)N1CCN(C(c2cncnc2)c2ccc(Cl)cc2F)CC1` (stereo not given), the IC50 on CYP3A4/5 is 6900 nM; in the data set with L6, greater than 100000 nM; in the data set on Trypanosoma cruzi [6], 54 nM. Further, the solubility kinetic in [4] stood at 50 µg/mL (≈ 123 µM). Besides, the selectivity ratio in data set [5] was greater than 100.

As for `CC(C)(C)C(=O)N1CCN(C(c2cncnc2)c2ccc(Cl)cc2F)CC1` (stereo not given), the IC50 on CYP3A4/5 was 7000 nM; with L6, greater than 100000 nM; in the data set on Trypanosoma cruzi [6], 81 nM. Moreover, the solubility kinetic in [4] turned out to be 25 µg/mL (≈ 64 µM). In addition, the selectivity ratio in data set [5] is greater than 100.

Turning to `CS(=O)(=O)N1CCN(C(c2ccc(Cl)cc2)c2cccnc2)CC1` (stereo not given), the figures for the IC50 on CYP3A4/5, in the data set on L6 and in the data set with Trypanosoma cruzi [6] were 3600 nM, greater than 100000 nM and 110 nM, respectively. In [4], the solubility kinetic is 12.5 µg/mL (≈ 34.2 µM). Besides, the selectivity ratio in [5] is greater than 100.

Consider `CS(=O)(=O)N1CCN(C(c2cccnc2)c2ccc(Cl)cc2F)CC1` (stereo not given) [listing 2 of 2 here], for which the outcome with Trypanosoma cruzi [7], in the data set on Trypanosoma cruzi [8] and with Trypanosoma cruzi [15] was Active.

On to `CC(=O)N1CCN(C(c2ccc(Cl)cc2)c2cccnc2)CC1` (stereo not given), for which the result with Trypanosoma cruzi [7], in the data set with Trypanosoma cruzi [8] and in the data set on Trypanosoma cruzi [15] was Active. Also, the result with Trypanosoma cruzi [1], with Trypanosoma cruzi [2] and with Trypanosoma cruzi [3] was inactive.
